Measurements reported in ChEMBL document CHEMBL3124822, “Discovery of a rapidly metabolized, long-acting β(2) adrenergic receptor agonist with a short onset time incorporating a sulfone group suitable for once-daily dosing” (J Med Chem, 2014).

Columns and labels:
[1] = Plasma clearance in Han Wistar rat at 0.25 mg/kg, iv up to 7 hrs by LC-MS/MS analysis; format: ADME, organism-based; parameters: dose 0.25 mg/kg, route intravenous
Method in brief: (§1)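 Han Wistar rats dosed 0.25 mg/kg intravenously; plasma sampled at various times up to 7 h postdose. Clearance expressed as percentage of liver blood flow.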

L5178Y = assay: Genotoxicity against mouse L5178Y cells in presence of rat liver metabolic activation system; format: toxicity, cell-based
Method in brief: (§2)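 Acetate and 4-biphenylsulfonate salts screened in Ames and mouse lymphoma L5178Y assays, with and without a rat liver metabolic activation system.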

Salmonella typhimurium [2] = assay: Genotoxicity in Salmonella typhimurium by Ames assay in presence of rat liver metabolic activation system; format: toxicity, organism-based; details: salmonella enterica subsp. enterica serovar typhimurium; method in brief: as §2
Salmonella typhimurium [3] = assay: Genotoxicity in Salmonella typhimurium by Ames assay; format: toxicity, organism-based; details: salmonella enterica subsp. enterica serovar typhimurium; method in brief: as §2
Cavia porcellus [4] = assay: Bronchodilatory activity in guinea pig assessed as duration of action of inhibition of histamine-induced bronchoconstriction at 10 times EC90 administered via nebulization 2 mins prior to histamine challenge; format: functional
Method in brief: (§3)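 Conscious guinea pigs, n = 24 per group, given test agonist as a nebulized solution in dimethylacetamide–saline vehicle (2 min nebulization) before histamine (10 mM, nebulized 1.3 min) in a whole-body plethysmograph. PenH recorded for 15 min as index of airway obstruction. Dose expressed as nebulizer concentration; duration taken as time to 50% recovery.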

Cavia porcellus [5] = assay: Bronchodilatory activity in guinea pig assessed as inhibition of histamine-induced bronchoconstriction administered via nebulization 2 mins prior to histamine challenge; format: functional; method in brief: as §3
[6] = Binding affinity to guinea pig sigma receptor; parameters: species or system Cavia porcellus
[7] = molecular target: 5-hydroxytryptamine receptor 1B (Homo sapiens, UniProt P28222); assay: Binding affinity to human 5HT1B receptor
[8] = molecular target: T1, 5-hydroxytryptamine receptor 1A (Homo sapiens, UniProt P08908); assay: Binding affinity to human 5HT1A receptor
T1 sequence (P08908 whole entry): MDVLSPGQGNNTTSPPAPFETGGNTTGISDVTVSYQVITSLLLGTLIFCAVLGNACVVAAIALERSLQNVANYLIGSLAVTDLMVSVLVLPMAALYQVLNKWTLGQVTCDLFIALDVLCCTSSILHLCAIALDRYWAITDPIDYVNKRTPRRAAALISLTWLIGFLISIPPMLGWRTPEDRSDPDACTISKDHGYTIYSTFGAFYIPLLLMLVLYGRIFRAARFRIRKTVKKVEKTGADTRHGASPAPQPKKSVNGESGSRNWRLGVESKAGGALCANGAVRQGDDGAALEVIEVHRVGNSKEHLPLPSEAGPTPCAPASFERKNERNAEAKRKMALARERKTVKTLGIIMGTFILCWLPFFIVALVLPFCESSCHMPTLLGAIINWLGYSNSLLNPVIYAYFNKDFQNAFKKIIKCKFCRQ

Hepatocyte [9] = assay: Drug metabolism in human hepatocytes assessed as metabolite M12 formation at 12.5 uM after 2 hrs by LC-MS/MS analysis; format: ADME, cell-based
Method in brief: (§4)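 Human hepatocytes incubated with substrate at 12.5 μM for 2 h. Products characterized by LC–MS/MS on a C18 column, 5–95% acetonitrile gradient in water with 0.1% formic acid over 8 min. Metabolites numbered by elution order. Abundance is semiquantitative from peak heights (low/medium/high), assuming equal analyte response.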

Hepatocyte [10] = assay: Drug metabolism in human hepatocytes assessed as metabolite M7 formation at 12.5 uM after 2 hrs by LC-MS/MS analysis; format: ADME, cell-based; method in brief: as §4
Hepatocyte [11] = assay: Drug metabolism in human hepatocytes assessed as metabolite M1 formation at 12.5 uM after 2 hrs by LC-MS/MS analysis; format: ADME, cell-based; method in brief: as §4
[12] = Drug metabolism in human hepatocytes at 1 uM after 2 hrs by LC-MS/MS analysis; format: ADME, cell-based, Hepatocyte; details: read-out: Drug metabolism
Method in brief: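 Human hepatocytes incubated with substrate at 1 μM for 2 h; percentage turnover of parent determined.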

Liver microsome = assay: Clearance in human liver microsomes; format: ADME
Method in brief: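 Compound incubated with liver microsomes; in vitro metabolic clearance expressed as (mL/min)/g liver.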

[13] = Ratio of drug uptake from blood to plasma in human; format: ADME
Method in brief: (§5)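 In vitro partitioning of the compound into the cellular fraction of rat, dog and human blood, reported as the blood:plasma ratio.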

[14] = Ratio of drug uptake from blood to plasma in dog; format: ADME, Canis lupus familiaris; method in brief: as §5
[15] = Plasma protein binding in human; format: ADME, cell-free; details: read-out: PPB (converted)
[16] = Plasma protein binding in dog; format: ADME, cell-free, Canis lupus familiaris; details: read-out: PPB (converted)
[17] = Plasma protein binding in rat; format: ADME, cell-free; details: read-out: PPB (converted)
Cytochrome P450 2C19 = Cytochrome P450 2C19 (Homo sapiens, UniProt P33261); assay: Inhibition of human CYP2C19 expressed in Escherichia coli; format: ADME
Method in brief: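 Human CYP isoforms expressed in E. coli; IC50 from n = 3. Probe substrates diethoxyfluorescein and 7-benzyloxyquinoline are stated for CYP3A4.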

[18] = Volume of distribution at steady state in Han Wistar rat at 0.25 mg/kg, iv up to 7 hrs by LC-MS/MS analysis; format: ADME, organism-based; parameters: dose 0.25 mg/kg, route intravenous; details: in vivo, read-out: Vdss; method in brief: as §1

Cytochrome P450 2C19, sequence (P33261 whole entry, canonical isoform): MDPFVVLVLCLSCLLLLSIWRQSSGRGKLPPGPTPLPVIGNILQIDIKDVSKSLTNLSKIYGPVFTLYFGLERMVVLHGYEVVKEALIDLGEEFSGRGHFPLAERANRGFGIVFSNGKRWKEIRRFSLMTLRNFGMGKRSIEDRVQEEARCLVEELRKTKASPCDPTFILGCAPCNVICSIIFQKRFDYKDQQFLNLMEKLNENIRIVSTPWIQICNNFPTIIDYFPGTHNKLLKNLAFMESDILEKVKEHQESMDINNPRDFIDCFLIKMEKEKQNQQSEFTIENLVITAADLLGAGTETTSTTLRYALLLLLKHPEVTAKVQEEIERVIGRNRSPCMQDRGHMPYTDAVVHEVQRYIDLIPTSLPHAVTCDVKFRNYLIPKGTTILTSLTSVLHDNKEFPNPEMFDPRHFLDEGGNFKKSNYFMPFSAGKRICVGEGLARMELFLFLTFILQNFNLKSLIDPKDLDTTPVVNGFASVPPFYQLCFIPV
5-hydroxytryptamine receptor 1B, sequence (P28222 whole entry): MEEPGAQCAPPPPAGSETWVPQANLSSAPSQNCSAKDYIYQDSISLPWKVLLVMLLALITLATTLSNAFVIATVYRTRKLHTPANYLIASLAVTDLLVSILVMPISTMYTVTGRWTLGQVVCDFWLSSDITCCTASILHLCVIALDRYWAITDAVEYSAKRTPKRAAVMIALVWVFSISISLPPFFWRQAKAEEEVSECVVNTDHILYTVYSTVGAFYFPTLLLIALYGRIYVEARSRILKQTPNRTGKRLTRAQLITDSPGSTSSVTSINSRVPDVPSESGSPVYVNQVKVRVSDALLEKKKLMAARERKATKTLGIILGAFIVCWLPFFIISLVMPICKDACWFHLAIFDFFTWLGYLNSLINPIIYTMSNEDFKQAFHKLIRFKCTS

- clearance [1]: 53 mL/min/kg
- EC90 (Cavia porcellus [5]): 10000 nM
- pIC50 [6]: 6.8
- IC50 [7]: 100 nM
- IC50 [8]: 100 nM
- Drug metabolism (Hepatocyte [9]): Active
- Drug metabolism (Hepatocyte [10]): Active
- Drug metabolism (Hepatocyte [11]): Active
- metabolised at 2 h, 1 µM [12]: 90%
- CLH (Liver microsome): 8 mL/min/g
- blood plasma ratio [13]: 0.65
- blood plasma ratio [14]: 0.6
- fraction unbound [15]: 0.02
- fraction unbound [16]: 0.03
- fraction unbound [17]: 0.02
- IC50 (Cytochrome P450 2C19): > 10000 nM
- Vd [18]: 1.1 L/kg
SMILES: CC(=O)O.O=S(=O)(c1cccc(CCCCOCCCCCCNC[C@H](O)c2ccc(O)c(CO)c2)c1)C1CCCC1
- Activity (L5178Y): Non-toxic
- Activity (Salmonella typhimurium [2]): Non-toxic
- Activity (Salmonella typhimurium [3]): Non-toxic
- Time (Cavia porcellus [4]): >24 h
